Many of the other results were omitted from the sample, so hits are more common in it than they were.
T cruzi inh: inhibitors of intracellular T. cruzi growth, primary screen, luminescence, NIH3T3 host cells | 300,000 tested, 1.4% active | AID 1885, 2009 | inhibition, % (test concentration not listed) | T. cruzi beta-gal in NIH3T3, 90 h;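 active means mean inhibition across valid replicates above about 55%, limit read from the data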;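 further: signal also drops with host cell toxicity which is not excluded here; 0% = plate median of DMSO wells and 100% = zero luminescence signal; higher percent means less beta-gal luminescence so fewer parasites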
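System: Mouse NIH/3T3 fibroblasts infected with β-gal-expressing T. cruzi Tulahuen C4 | Quantity: NIH/3T3 cells, 5,000 per well | Reagent: 5000 reporter trypomastigotes per well | Dosing: Compound pinned at 50 nL/well, DMSO | Schedule: 3 h host attachment, then at least 90 h co-culture | Detection: GalScreen luminescence, 60 min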
NALP1 yeast inh: NALP1 inflammasome inhibitors in reconstituted yeast, colorimetric, S. cerevisiae, triplicate retest | S. cerevisiae NALP1/ASC/caspase-1 growth, X-gal OD620, 72 h | inhibition, % at 10 µM | 280,000 tested, 0.61% active; in the data active means inhibition mostly above about 24%, no sharp cut-off; inactive means mostly below about 32%
Calb FLC: C. albicans growth inhibition with fluconazole, primary screen, CaCi-2 strain, Alamar Blue fluorescence; 300,000 tested, 0.57% active; C. albicans CaCi-2 + fluconazole, 48 h; growth inhibition, % (concentration not given with the values); AID 1979, 2009;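 active means growth inhibition above about 58% in most replicates, limit read from the data, passing the limit was not always enough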;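 further: all wells also contain fluconazole at 8 µg/ml as a sub-toxic cotreatment; 0% = median of DMSO wells and 100% = median of geldanamycin control wells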
NLRP3 yeast inh: NALP3 inflammasome inhibitors in reconstituted yeast, primary screen, luminescence, uHTS; Yeast reconstituted NLRP3/ASC/caspase-1, beta-gal luminescence, 24 h; inhibition, % at 10 µM; 330,000 tested, 0.39% active;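 active means inhibition of 50% or more; inactive means inhibition below 50%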;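 further: plate controls were induced DMSO wells for no effect and uninduced yeast grown without galactose for full effect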
PolyA inhibitor: polyadenylation inhibitors in yeast reporter cells, primary screen, luminescence, S. cerevisiae; activity score, % at 12 µM; S. cerevisiae SKY197-pL101 polyadenylation reporter, beta-gal luminescence; efflux-impaired pdr1/pdr3 knockout yeast; score 100 = 6 SD above DMSO; 300,000 tested, 0.02% active; AID 1875, 2009;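 active means lowest replicate activity score at least 50, where 100 means six control SD above control mean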;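 further: yeast exposed to compound for 9 h at 30 °C; higher score means more reporter readthrough which indicates perturbed polyadenylation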
L major viab: Leishmania major promastigote growth inhibition, primary screen. Leishmania major promastigotes, resazurin fluorescence viability. inhibition, % at 10 µM. 200,000 tested, 9% active. AID 1063, 2008; in the data active means inhibition above about 50%;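 further: promastigotes grown with compound for 44 hours at 28 °C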
Lmaj promast 1uM: Leishmania major promastigote growth inhibition, confirmation, 1 µM repeat of primary hits; shares compounds with L major viab; L. major promastigote growth, resazurin fluorescence, 48 h; 1,100 tested, 13% active; inhibition, % at 1 µM;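 active means inhibition above about 50% in both repeat tests, limit read from the data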
* hit, by the source's call; ? = inconclusive; . = not tested or not shown.

SMILES	T cruzi inh	NALP1 yeast inh	Calb FLC	NLRP3 yeast inh	PolyA inhibitor	L major viab	Lmaj promast 1uM
Cc1ncc([N+](=O)[O-])n1CCOC(=O)c1cc(Cl)cc(Cl)c1N	0	37	11	10	-7	60*	-6
COc1ccc(-n2c(=O)c3ccccc3n(CC(=O)OCc3ccccc3)c2=O)cc1OC	-6	9	-1	9	-12	4	.
CC[n+]1c(C)sc2c3ccsc3ccc21	33	-11	7	23	3	12	.
COc1ccc2[nH]cc(CCNS(=O)(=O)Cc3ccccc3)c2c1	5	26	15	10	9	-7	.
c1ccc(Cc2noc(CN3CCC(CN4CCOCC4)CC3)n2)cc1	-6	-2	18	-6	-13	15	.
Cc1ccccc1OCC(=O)NCCNC(=O)c1ccncc1	-1	16	10	-8	14	.	.
CCc1ccc(N2C(=O)/C(=C/c3cccs3)N(CC(=O)OC)C2=S)cc1	3	1	8	2	-4	0	.
COc1ccc(C(CNC(=O)c2ccc3c(c2)OCCO3)N(C)C)cc1 (stereo unspecified)	7	8	-24	0	-4	.	.
CCOC(=O)c1c(C)oc2ccc(O)c(CN(C)C)c12	4	2	-2	18	2	1	.
COc1cc(C2C3C(=O)N(Cc4ccccc4)C(=O)C3ON2c2ccccc2)cc(OC)c1OC (stereo unspecified)	-1	13	9	.	-11	-1	.
O=C(COC(=O)C1(c2ccccc2F)CCCC1)N1CCNC1=O	.	.	.	7	.	.	.
O=C(CC(=O)N/N=C/c1ccc(C(=O)O)cc1)NCCc1ccccc1	10	3	7	15	-8	.	.
CC(=O)Nc1ccc(NC(=O)c2ccc(S(=O)(=O)N(C)c3ccccc3)cc2)cc1	.	.	.	22	.	.	.
Cc1ccc(-c2cc(-c3ccc(F)cc3)c(C#N)c(N)n2)o1	-18	32	-6	30	-6	60*	-15
CCCn1c(N)c(C(=O)CN2CCc3ccccc3C2)c(=O)n(C)c1=O	9	7	-30	9	-1	-6	.
CSC(=S)NCc1cccnc1	-9	24	88*	-2	-10	81*	8
Nc1nnc(-c2cn(-c3ccccc3)nc2-c2ccccc2)o1	-32	2	-7	-4	-5	55*	-16
O=c1c2ccccc2sn1-c1ccccc1	65*	8	-1	30	-29	100*	-5
CCN(CC(=O)NCc1ccc(Cl)cc1)C(=O)CN1C(=O)NC(C)(c2ccccc2)C1=O (stereo unspecified)	14	-17	0	-1	-1	.	.
Cc1ccccc1N1C(S)=C(C#N)C(=O)NC12CCCCC2	-6	6	0	-2	4	51*	-20
CC(=O)N1c2ccccc2C(=O)C1N(C)c1ccc(C)cc1 (stereo unspecified)	-1	25	10	23	-6	.	.
COc1ccc(NC(=O)Nc2cccc([N+](=O)[O-])c2)cc1Cl	27	20	-4	15	7	98*	-3
COc1ccc(C(=O)O/N=C(\N)Cc2ccc(Cl)cc2)cc1OC	?	17	13	4	20	66*	-4
CC12CCC(O)CC1=CCC1C2CCC2(C)C1CCC21CCC(=O)O1 (stereo unspecified)	8	34	-2	.	-8	68*	-10
O=C(/C=C/c1ccc(Cl)cc1)NCCCN1CCOCC1	-4	20	-5	3	11	.	.
SMILES	T cruzi inh	NALP1 yeast inh	Calb FLC	NLRP3 yeast inh	PolyA inhibitor	L major viab	Lmaj promast 1uM
COc1cccc(C2CC(C(F)(F)F)n3nc(C(=O)Nc4c(C)n(C)n(-c5ccccc5)c4=O)cc3N2)c1 (stereo unspecified)	-5	7	-3	8	-1	-10	.
S=C(Nc1ccc2c(c1)OCO2)Nc1ccccc1Cl	-16	27	-16	11	0	.	.
Cc1cccc(OCCNc2cc(N3CCOCC3)ccc2[N+](=O)[O-])c1	24	31	28	26	-34	-4	.
CCCNC(=O)c1c(O)c2cccc3c2n(c1=O)CCC3	-13	-1	-9	.	7	.	.
CCc1ccc(OCCOCC(O)CNC2CCCC2)cc1 (stereo unspecified)	.	3	-1	6	.	60*	4
O=C(CSc1nc2scc(-c3ccccc3)c2c(=O)[nH]1)NC1CCCCC1	-27	12	34	22	11	55*	3
O=c1[nH]c(=O)c2cc([N+](=O)[O-])cc([N+](=O)[O-])c2[nH]1	72*	10	8	4	-12	91*	13
Cc1oc2c(CN3CCCC3)c(O)ccc2c(=O)c1-c1ccc(Br)cc1	5	10	5	11	4	99*	-5
COc1ccc(S(=O)(=O)N(CC(=O)NC2CC2)c2ccc(C)cc2)cc1	-3	6	9	15	-9	5	.
COc1ccc([C@@H]2Sc3cc(OC)ccc3N(CCN(C(C)C)C(C)C)C(=O)[C@H]2OC(C)=O)cc1	37	-87	-11	-3	-5	74*	-5
CC1(C)Cc2ccccc2C(NNC(=O)c2ccccn2)=N1	-4	35	-7	1	16	98*	-7
CC(=O)Nc1nc(COc2ccccc2)cs1	5	-2	18	16	3	-6	.
CCN(CC)CCNC(=O)c1[nH]c2ccc(OCc3ccccc3)cc2c1C	26	15	-2	18	-1	100*	-17
Clc1ccc2nnnc(-c3ccccc3)c2c1	21	41	52	.	-3	86*	4
CN1CCN(c2cc(-c3cc(O)c4ncccc4c3)ccn2)CC1	.	.	.	22	.	.	.
CC(CCc1ccccc1)NCc1ccncc1 (stereo unspecified)	34	6	29	13	20	89*	17
CCn1cc(/C=C(\NC(=O)c2ccccc2)C(=O)NCCCN2CCOCC2)c2ccccc21	-2	1	-4	13	-4	.	.
Cn1c(SC2=CS(=O)(=O)c3ccccc32)nc2ccccc21	0	5	92*	27	6	99*	15
COc1ccc(OCCN2CCN(S(=O)(=O)c3ccccc3C(F)(F)F)CC2)cc1	.	.	.	14	.	.	.
COc1ccc(CNC(=O)c2c(O)c3cc(OC)c(OC)cc3[nH]c2=O)cc1OC	0	31	0	22	8	.	.

Screening results deposited in PubChem BioAssay by several laboratories.
